In the library only some 1.5% were active in any assay of this set; here they are far more common.
APJ ag: agonists of human apelin receptor APJ, primary screen, CHO-K1 cells, PathHunter beta-arrestin, luminescence; P35414; 0% DMSO wells, 100% apelin; activation, % at 20 µM; 330,000 compounds, 0.11% hits;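 active = activation more than six SD over the plate average, tested at 20 µM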
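Assay system – PathHunter CHO-K1 APJ (AGTRL-1) beta-arrestin reporter cells · Compound – one dose, 20 µM compound, 1% DMSO · Timing – compound 90 min 25 °C, reagent 1 h · Measured by – luminescence from split beta-galactosidase complementation, Galacton Star/Emerald II substrate · Measure – beta-arrestin recruitment to APJ as agonist activity, luminescent signal · Benchmarks – DMSO vs Apelin-13 10 nM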
CCR6 antagonist: CCR6 receptor antagonists, primary screen, cell-based, CHO-K1, luminescence, beta-arrestin, uHTS; CHO-K1 CCR6 PathHunter beta-arrestin, CCL20-stimulated; inhibition, % at 20 µM; 340,000 compounds, 0.49% hits; AID 493098, 2011;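 active = compounds whose inhibition of the agonist-driven luminescence signal at 20 µM reaches about 50%, limit read from the data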;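 also: cells stimulated with CCL20 at 14 nM final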
EBI2 antag: EBI2 receptor antagonists, beta-arrestin recruitment, primary screen, cell-based, luminescence, 7a,25-OHC stimulation, uHTS | 7a,25-OHC stimulated | inhibition, % at 5 µM | 360,000 compounds, 0.81% hits | AID 651636, 2012; in the data active = inhibition above about 38%;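 also: enzyme fragment complementation signal reports receptor beta-arrestin coupling in cells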
CXCR6 block: CXCR6 receptor inhibitors, primary screen, cell-based, beta-arrestin, luminescence, CHO-K1 PathHunter, 1536-well | C-X-C chemokine receptor type 6 (Homo sapiens), O00574 | inhibition, % at 20 µM | 360,000 compounds, 0.36% hits; in the data active = inhibition above about 34%, passing the limit was not always enough;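 also: antagonist mode with CXCL16 agonist at 10 nM final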
Target sequence (O00574 whole entry, looked up): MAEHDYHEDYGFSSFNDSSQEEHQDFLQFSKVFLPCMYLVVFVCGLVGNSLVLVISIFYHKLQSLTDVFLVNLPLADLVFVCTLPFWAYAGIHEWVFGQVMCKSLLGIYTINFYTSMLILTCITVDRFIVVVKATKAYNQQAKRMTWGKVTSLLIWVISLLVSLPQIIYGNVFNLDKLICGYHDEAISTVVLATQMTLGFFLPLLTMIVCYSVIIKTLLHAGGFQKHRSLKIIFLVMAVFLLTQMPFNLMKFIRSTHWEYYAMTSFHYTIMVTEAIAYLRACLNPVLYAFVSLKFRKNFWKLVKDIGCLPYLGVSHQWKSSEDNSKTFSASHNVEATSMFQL
APJ antagonist: antagonists of human apelin receptor APJ, primary screen, CHO-K1 cells, beta-arrestin complementation, luminescence. inhibition, % at 20 µM. P35414. 330,000 compounds, 0.32% hits;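 active = inhibition above about 40% at 20 µM, limit read from the data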;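 also: cells challenged with 10 nM apelin-13 agonist together with compound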
EBI2 conf: EBI2 antagonist hit retest, beta-arrestin, confirmation, cell-based, single concentration, luminescence, 7a,25-OHC stimulation; AID 651997, 2013; shares compounds with EBI2 antag; inhibition, % at 5 µM; 2,400 compounds, 29% hits; 7a,25-OHC antagonism;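 active = inhibition of at least 50%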
EBI2 ag: EBI2 agonist activity of antagonist hits, confirmation, counter-screen for EBI2 antagonist project, cell-based, single concentration, agonist mode, luminescence. shares compounds with EBI2 antag. EBI2-expressing cells, 60 min; 0% vehicle, 100% 7α,25-dihydroxycholesterol control. activation, % at 5 µM. 2,400 tested, under 10 active. AID 652000, 2013;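 active = activation of at least 50%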
bGal counter: E. coli beta-galactosidase enzyme inhibition, confirmation, counter-screen for EBI2 antagonist project, biochemical, luminescence, single concentration | shares compounds with EBI2 antag | inhibition, % at 5 µM | purified beta-galactosidase, luminescent Galacton Star, 15 min | 2,400 compounds, 1% hits | AID 652176, 2013;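 active = replicate-average signal at least 3 plate SD below neutral wells, shown as high inhibition, flagging enzyme-inhibiting false positives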;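 also: higher means stronger loss of beta-gal luminescence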
Hits are given with their value; n = inactive; x = no result given.

SMILES	APJ ag	CCR6 antagonist	EBI2 antag	CXCR6 block	APJ antagonist	EBI2 conf	EBI2 ag	bGal counter
Cc1ccc(NCCc2ccc(C)nc2)cc1	n	n	47	n	n	n	n	n
Cn1cc2cc(NC(N)=S)ccc2n1	n	n	n	n	n	x	x	x
CCOC(=O)CC1(NC(=O)C2CCC(=O)N(CCc3ccccc3)C2)CCCCC1 (stereo unspecified)	n	n	n	n	n	x	x	x
CC(=O)NCCOc1nc(N(C)C)nc(N2CCOCC2)n1	n	n	n	n	n	x	x	x
CCCOc1ccc(C(=O)N2CCN(c3ccc(N)cc3Cl)CC2)cc1	n	n	70	n	n	52	n	n
O=[N+]([O-])c1ccc2c(c1Nc1ccccc1Cl)=NC1(CCCCC1)N=2	n	n	63	n	n	n	n	n
NC(=N\N=Cc1ccccc1)/C(N)=N/N=Cc1ccccc1	x	n	48	n	x	n	n	n
COC(=O)C1(C(=O)OC)C2CCCCC2N(S(=O)(=O)c2ccc(C)cc2)[C@@H]1CC(C)=O (stereo partly specified)	x	x	n	x	x	x	x	x
O=C(NCc1ccc2c(c1)OCO2)c1cc([N+](=O)[O-])ccc1N1CCCCC1	n	n	83	n	n	62	n	n
COc1cc(-c2nc(-c3ccc(NC(=O)c4ccc(Br)o4)cc3)no2)cc(OC)c1OC	n	n	n	n	n	x	x	x
Cc1noc(C)c1C(=O)OCC(=O)Nc1c(F)cccc1F	n	n	n	n	n	x	x	x
O=C(c1cc(-c2ccccc2)n[nH]1)N1CCN(S(=O)(=O)c2ccccc2)CC1	n	n	59	n	n	n	n	n
COc1cc2nc(CN3CCN(S(=O)(=O)c4ccccc4[N+](=O)[O-])CC3)[nH]c(=O)c2cc1OC	x	x	45	n	x	n	n	n
C[C@H](CO)N1C[C@H](C)[C@@H](CN(C)S(=O)(=O)c2ccc(C#N)cc2)OCc2cn(nn2)CCCC1=O	x	x	n	n	x	x	x	x
CC(C)(C)C(C(=O)NC1CCCC1)N1CCN(c2ncccc2C#N)CC1 (stereo unspecified)	x	x	n	x	x	x	x	x
Cc1cc(C)n(-c2ccc(C(=O)N3CCN(S(=O)(=O)c4ccc(Br)cc4Cl)CC3)cc2)n1	x	x	92	n	x	65	n	n
COc1ccc(CCC(=O)Nc2ccc(S(=O)(=O)N3CCOCC3)cc2)cc1OC	x	x	n	n	x	x	x	x
CSc1ccccc1NC(=O)C1(C)CCN1C(=O)Cc1ccc(-c2ccccc2)cc1 (stereo unspecified)	x	x	n	n	x	x	x	x
COc1ccc([C@H]2CC(=O)C=C(c3ccc(Cl)cc3C)C2)cc1	n	n	n	n	n	x	x	x
O=C(NC(=S)NCc1ccccc1)c1ccccc1F	n	n	n	n	n	x	x	x
Cn1c(-c2c(N)n(CCCc3ccccc3)c3nc4ccccc4nc23)nc2ccccc21	x	n	n	n	x	x	x	x
COc1ccccc1C(=O)C1CCCN(Cc2cccc(OCCO)c2)C1 (stereo unspecified)	n	n	n	n	n	x	x	x
O=C(Nc1ccc(F)cc1)N[C@H]1CC[C@H](CCNS(=O)(=O)c2cccc(Cl)c2)O[C@@H]1CO	x	x	n	x	x	x	x	x
Cc1ccc(/C=C/C(=O)N2CCN(S(=O)(=O)c3c(C)c(C)cc(C)c3C)CC2)o1	n	n	50	n	n	n	n	n
Oc1ccc(/C=N/Nc2ccnc3cc(Cl)ccc23)c(O)c1O	n	n	n	n	n	x	x	x
SMILES	APJ ag	CCR6 antagonist	EBI2 antag	CXCR6 block	APJ antagonist	EBI2 conf	EBI2 ag	bGal counter
CCc1nc2ccc(C(=O)NCCOc3ccc(OC)cc3)cn2c1N(C)Cc1ccc(OC)cc1	x	x	62	n	x	n	n	n
COc1cccc(Oc2cnc(N)nc2-c2ccc(OC)cc2O)c1	n	n	52	n	n	n	n	n
CCc1nc2ccc(C(=O)NCCOc3ccc(OC)cc3)cn2c1N(C)Cc1cccs1	x	x	57	n	x	n	n	n
C/C(=N\Nc1ccc(Cl)c(C(=O)O)c1)c1ccccn1	n	n	n	n	n	x	x	x
Cc1ccc(OCC(=O)Nc2ccc(N3CCN(C(=O)c4ccc(C)cc4)CC3)cc2)cc1	n	n	57	n	n	n	n	n
Cc1ccc(NC(=S)Nc2ccc3cn[nH]c3c2)cc1C	n	n	n	n	n	x	x	x
COc1cc2nc(CN3CCN(S(=O)(=O)c4ccccc4C(F)(F)F)CC3)[nH]c(=O)c2cc1OC	n	n	64	n	n	n	n	n
O=C1CN(C(=O)COC(=O)c2c(F)cccc2Cl)c2ccccc2N1	n	n	n	n	n	x	x	x
O=C1C=C(/C=C/C2C=CC=CC2)C[C@@H](c2ccc(Cl)cc2)C1 (stereo partly specified)	n	n	47.6	n	n	n	n	n
COc1ccc(/C=N/NC(=O)CSc2nnc(CCCc3ccc(OC)c(C)c3)o2)cc1	n	n	47	n	n	n	n	n
Brc1ccc(-c2nnc3sc(CN4CCC5(CC4)OCCO5)cn23)cc1	n	n	56	n	n	n	n	n
O=C(COc1ccc(Cl)cc1)Nc1ccc(N2CCN(C(=O)c3ccco3)CC2)cc1	n	n	54	n	n	n	n	n
Cn1cc(-c2csc(C(O)c3ccc(F)cc3)n2)cn1 (stereo unspecified)	x	x	n	n	x	x	x	x
CN(C)S(=O)(=O)c1ccc(C(=O)Nc2ccc(Cl)cc2)cc1	n	n	53.2	n	n	50.5	n	n
O=C(Nc1nc2ccccc2s1)c1cnccn1	n	n	n	n	n	x	x	x
COc1ccccc1Cc1c(-c2ccco2)nc2c(C)cc(Br)cn12	x	x	n	n	x	x	x	x
O=C(N=Nc1c(O)[nH]c2ccc([N+](=O)[O-])cc12)c1ccccc1Cl	n	n	n	n	n	x	x	x
COC(=O)Cc1ccc(NC(=O)c2ccc3c(c2)C(=O)N(Cc2cccnc2)C3=O)cc1	n	n	n	n	n	x	x	x

Screening data: PubChem BioAssay, Sanford-Burnham Center for Chemical Genomics
